According to the array DNA melting data of Ke et al. (doi:10.1101/2024.01.08.574731):

Key:
[1] = folding enthalpy; higher = less favourable; fluorescence melt of hairpins on a sequencing array, two-state fit; settings: sodium 0.088 M
In short: (§1)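 Folding enthalpy and melting temperature come from bootstrapped two-state fits to Cy3 fluorescence of library hairpins carrying annealed Cy3 and quencher oligos on a sequenced MiSeq flow cell. Imaging was done in 50 mM Na-HEPES pH 8.0, 25 mM NaCl, stepping by 2.5 °C up to 60 °C, and signals were normalised to pre-quench Cy3 and to control constructs. Results of four replicates were combined by inverse variance, and fitted temperatures were raised by 9.35 °C to match UV melts.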

[2] = melting temperature; fluorescence melt of hairpins on a sequencing array, two-state fit, raised by 9.35 °C to match UV melts; settings: sodium 0.088 M
In short: as §1

| Sequence | folding enthalpy [1] | Tm [2] |
| --- | --- | --- |
| GCTACCGAAAGGTGAAGC ((((((....)))..))) | -19 kcal/mol | 42 °C |
| GATCGATGAGTCGATC ((((((....)))))) | -41.6 kcal/mol | 55.5 °C |
| GACAATGGAAACATCGTC (((.(((....))).))) | -26.4 kcal/mol | 32.5 °C |
| GATCCAAAAATGGATC ((((((....)))))) | -26.4 kcal/mol | 42.9 °C |
| GGGCATGGAAACGTGCCC (((((.(....).))))) | -50.3 kcal/mol | 60 °C |
| GGGGGCGGAAACGTCCCC ((((.((....)).)))) | -22.5 kcal/mol | 67.4 °C |
| GGTAAAGGAAACTTTACC (((((((....))))))) | -47.8 kcal/mol | 52.1 °C |
| GAGAACGAAAGTTGCTC ((((((....))).))) | -15.7 kcal/mol | 33.6 °C |
| GATCCTGGTTAGGATC ((((((....)))))) | -38 kcal/mol | 51.9 °C |
| GATCACCAAAGTGATC ((((((....)))))) | -50.8 kcal/mol | 55.2 °C |
| GCCTTGCGAAAGCGACGC ((.(.((....)).).)) | -10.5 kcal/mol | 48.2 °C |
| GGCCTCGGAAACGAGGTC (.(((((....))))).) | -28.2 kcal/mol | 64.7 °C |
| GGTTACGGAAACGTGACC (((.(((....))).))) | -36.4 kcal/mol | 53.4 °C |
| GATCAAAGCCTTGATC ((((((....)))))) | -28.4 kcal/mol | 44.1 °C |
| GCACCGCGAAAGCCTTGC (((..((....))..))) | -14.8 kcal/mol | 37 °C |
| GTTCCCGGAAACGGAAAC (((.(((....))).))) | -24.4 kcal/mol | 41.1 °C |
| GATCTCAGCGAGATC ((((((...)))))) | -35.3 kcal/mol | 56.6 °C |
| GAGGTCGGAAACGGCCTC ((((.((....)).)))) | -41.8 kcal/mol | 62.3 °C |
| GCACCGCGAAAGCGAAGC ((..(((....)))..)) | -11.7 kcal/mol | 41.4 °C |
| GAGTGCGAAAGCAGCCTC ((((((....)))..))) | -13.2 kcal/mol | 34.5 °C |
| GACAAGCGAAAGCTCGTC (((.(((....))).))) | -21 kcal/mol | 49.3 °C |
| GTAGGTGGAAACATCTAC ((((.((....)).)))) | -31.3 kcal/mol | 42.4 °C |
| GCTACGCGAAAGCGACGC ((..(((....)))..)) | -15.1 kcal/mol | 40.2 °C |

| Sequence | folding enthalpy [1] | Tm [2] |
| --- | --- | --- |
| GATCCGCGAAAGCGATC (((.(((....)))))) | -14 kcal/mol | 44.6 °C |
| GCTACAGGAAACTGTGGC ((.((((....)))).)) | -39 kcal/mol | 51.8 °C |
| GTCCGCGAAAGCGGCGAC ((((((....)))..))) | -10.7 kcal/mol | 67 °C |
| GTAACTGGAAACAGTTAC (((((((....))))))) | -41.6 kcal/mol | 56.1 °C |
| GATCGACTGATCGATC ((((((....)))))) | -30.5 kcal/mol | 50.9 °C |
| GGCCATCGAAAGATCGCC (((.(((....))).))) | -33.6 kcal/mol | 46.8 °C |
| GCATGGCGAAAGCAACGC ((.(.((....)).).)) | -10.8 kcal/mol | 30.7 °C |
| GTTCTAGGAAACTAGAAC (((((((....))))))) | -35 kcal/mol | 53.1 °C |
| GATAACGGAAACGTCATC (((.(((....))).))) | -19.3 kcal/mol | 31.4 °C |
| GCGATTCGTCGC ((((....)))) | -28.4 kcal/mol | 54.5 °C |
| GGGCTCGAAAGAGAACCC ((((((....)))..))) | -19.5 kcal/mol | 45.2 °C |
| GCGTACCTACGC ((((....)))) | -29.7 kcal/mol | 52.8 °C |
| GTGAGCGGAAACGCCCAC (((.(((....))).))) | -23.7 kcal/mol | 51.1 °C |
| GTCAAAGAAATTTGAC ((((((....)))))) | -29.1 kcal/mol | 45 °C |
| GCATCGCGAAAGCGTAGC ((..(((....)))..)) | -17.1 kcal/mol | 48.5 °C |
| GAGTGTGGAAACACACCC (.(((((....))))).) | -11.7 kcal/mol | 40.8 °C |
| GATCTCCTGGGAGATC ((((((....)))))) | -43.3 kcal/mol | 56.5 °C |
| GCACCCGAAAGGGACTGC ((((((....)))..))) | -16 kcal/mol | 40.8 °C |
| GCGACCGAAAGGTATCGC ((((((....)))..))) | -27.7 kcal/mol | 50.5 °C |
| GATCAGCAATCTGATC ((((((....)))))) | -32.5 kcal/mol | 47.2 °C |
| GCTCCCGAAAGGGTAAGC ((((((....)))..))) | -20.7 kcal/mol | 46.2 °C |
| GCTCGCGGAAACGCGAAC (.(((((....))))).) | -11.3 kcal/mol | 48.9 °C |
| GATTCCGAAAGGAGGATC ((((((....)))..))) | -11.2 kcal/mol | 30.4 °C |

| Sequence | folding enthalpy [1] | Tm [2] |
| --- | --- | --- |
| ATTGCGAAAGCAAT (((((....))))) | -17.5 kcal/mol | 57.6 °C |
| GGTCTTCGAAAGAACACC (((.(((....))).))) | -26.6 kcal/mol | 32.6 °C |
| GGTCACGAAAGTGGGACC ((((((....)))..))) | -23.4 kcal/mol | 48 °C |
| GTGATTGGAAACAATTGC (..((((....))))..) | -20.4 kcal/mol | 31.3 °C |
| GGCTCTGGAAACGGAGCC (((((.(....).))))) | -47.1 kcal/mol | 60 °C |
| GTGCGCGGAAACGTGCAC ((((.((....)).)))) | -35.4 kcal/mol | 67.5 °C |
| GCCATACGAAAGTACGGC (((.(((....))).))) | -37 kcal/mol | 51.5 °C |
| GCCACAGGAAACCGTGGC (((((.(....).))))) | -43 kcal/mol | 55.4 °C |
| GTTTGCGAAAGCATAAAC ((((((....)))..))) | -13 kcal/mol | 31.5 °C |
| GCCGCGCGAAAGCACAGC ((.(.((....)).).)) | -13.6 kcal/mol | 46.9 °C |
| GCGACCAATCGC ((((....)))) | -23.6 kcal/mol | 44 °C |
| GCCTTGCGAAAGCCACGC ((.(.((....)).).)) | -7.87 kcal/mol | 46.8 °C |
| GTAGGCGCGAAAGCGTAC (((..(((....)))))) | -9.85 kcal/mol | 34.9 °C |
| GTACCCGGAAACGGATAC (((.(((....))).))) | -24.3 kcal/mol | 42.2 °C |
| GAACCCGAAAGGGTTTC ((((((....))).))) | -12.1 kcal/mol | 56.9 °C |
| GATCAGGGACTGATC ((((((...)))))) | -39.5 kcal/mol | 59.6 °C |
| GATCTGCGAAAGCATATC (((.(((....))).))) | -20.7 kcal/mol | 41.1 °C |
| GCAAGGCGAAAGCCTGGC ((.((((....)))).)) | -23.1 kcal/mol | 68.9 °C |
| GCCCTAGGAAACTAGGAC (.(((((....))))).) | -19.6 kcal/mol | 37.7 °C |
| GTTTCTCGAAAGAGCAAC (((.(((....))).))) | -23.6 kcal/mol | 36.4 °C |
| GCAAGGCGAAAGCTGTGC (((..((....))..))) | -18.1 kcal/mol | 52.8 °C |
| GCGCGGCGAAAGCAGGGC ((.(.((....)).).)) | -19.8 kcal/mol | 63.2 °C |
| GTGTGCGAAAGCATACAC ((((((....)))..))) | -18.2 kcal/mol | 53.1 °C |
